The record followed here is ChEMBL document CHEMBL4602728, “6-Amino[1,2,5]oxadiazolo[3,4-b]pyrazin-5-ol Derivatives as Efficacious Mitochondrial Uncouplers in STAM Mouse Model of Nonalcoholic Steatohepatitis” (J Med Chem, 2020).

Calls of active or inactive are those of the source.

A short description of series [1]: Toxicity in C57BL/6 mouse model of streptozotocin-induced nonalcoholic steatohepatitis assessed as decrease in food consumption per cage at 10 mg/kg/day, po formulated into HFD administered for 21 days measured during compound dosing relative to control. Conditions: in vivo, 504 h. Format: organism-based. Set-up: scale not given: the % may be the effect or the level left.

The test system of series [2] is Mus musculus. Description: Anti-hepatosteatosis activity in C57BL/6 mouse model of streptozotocin-induced nonalcoholic steatohepatitis assessed as fibrosis score at 10 mg/kg/day, po administered for 21 days formulated into HFD measured post-last dose by Picro-Sirius red staining based histopathological analysis (reference value: 0.91 +/- 0.09 %). The series is classed as functional.

Series [3] in a line: Toxicity in C57BL/6 mouse model of streptozotocin-induced nonalcoholic steatohepatitis assessed as effect on body weight at 10 mg/kg/day, po formulated into HFD administered for 21 days measured during compound dosing. Format: organism-based. Conditions: in vivo, 504 h.
Series [4] can be described thus: Toxicity in C57BL/6 mouse model of streptozotocin-induced nonalcoholic steatohepatitis assessed as effect on liver weight at 10 mg/kg/day, po formulated into HFD administered for 21 days measured during compound dosing. Format: organism-based. As to conditions: in vivo, 504 h.
Series [5] has as its system Mus musculus. The experiment in a line: Anti-hepatosteatosis activity in C57BL/6 mouse model of streptozotocin-induced nonalcoholic steatohepatitis assessed as reduction in liver triglyceride level at 10 mg/kg/day, po administered for 21 days formulated into HFD measured post-last dose by triglyceride E test based assay. The series is classed as functional, organism-based.

The nature of series [6]: Toxicity in C57BL/6 mouse model of streptozotocin-induced nonalcoholic steatohepatitis assessed as increase in plasma cholesterol level at 25 mg/kg/day, po formulated into HFD administered for 21 days measured post last dose by […] reagent based colorimetric method. Format: organism-based. As to conditions: in vivo, 504 h. The method, boiled down: (§1)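 Cholesterol was measured in day-21 nonfasting plasma of STAM male mice on 25 mg kg−1 d−1 drug in high-fat diet. The colorimetric assay used Infinity cholesterol reagent at 37 °C for 5–20 min, reading absorbance at 500 nm minus 660 nm background. Values were interpolated from a cholesterol standard curve. n = 8; Kruskal–Wallis test.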

Series [7] relates to Mus musculus. Description: Anti-hepatosteatosis activity in C57BL/6 mouse model of streptozotocin-induced nonalcoholic steatohepatitis assessed as reduction in ALT level at 10 mg/kg/day, po administered for 21 days formulated into HFD measured post-last dose. The series is classed as functional, organism-based.
The nature of series [8]: Toxicity in C57BL/6 mouse model of streptozotocin-induced nonalcoholic steatohepatitis assessed as change in plasma AST level at 10 mg/kg/day, po formulated into HFD administered for 21 days measured post last dose. The series is classed as organism-based. Conditions: in vivo, 504 h.
Series [9] can be described thus: Induction of mitochondrial uncoupling in rat L6 cells assessed as increase in oxygen consumption rate incubated for 90 mins by Seahorse XF analyzer based assay. Format: mitochondria, Mitochondria.
Series [10] can be described thus: Toxicity in C57BL/6 mouse assessed as increase in body temperature at 5 to 50 mg/kg, po measured upto 4 hrs by rectal probe thermometry. Format: organism-based. As to conditions: in vivo. Put shortly: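 Male C57BL/6 mice received a single oral gavage of vehicle or compound at 5, 20 or 50 mg/kg. The vehicle was methylcellulose, Tween 80 and DMSO. Core body temperature was taken with a rectal probe thermometer at set time points. n = 3; two-way repeated measures ANOVA.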

Series [11] is described as follows: Cmax in C57BL/6 mouse at 10 mg/kg, po administered via gavage by LC/MS-MS analysis. The series is classed as ADME, organism-based. Set-up: dose 10 mg/kg, route oral. Conditions: in vivo. Put shortly:
(§2)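 Male C57BL/6 mice aged 9–12 weeks received a single 10 mg/kg oral gavage bolus. The vehicle was methylcellulose 90–91%, Tween 80 2–3% and DMSO 6–8% (v/v). Tail-tip blood was drawn into heparinized capillaries and spun at 2000g for 10 min. Plasma was extracted with acetonitrile:methanol (9:1) and quantified by LC–MS/MS against spiked plasma standards (1–100 ng). n = 3.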

A short description of series [12]: Half life in C57BL/6 mouse at 10 mg/kg, po administered via gavage by LC/MS-MS analysis. As to conditions: in vivo. Format: ADME, organism-based. Put shortly:
as §2

Series [13] can be described thus: Drug distribution in C57BL/6 mouse liver at 10 mg/kg, po administered via gavage measured after 1 hr by LC/MS-MS analysis. Format: ADME, organism-based. Conditions: read-out: Drug uptake. Put shortly:
(§3)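 Male C57BL/6 mice received a single 10 mg/kg oral gavage and were euthanized by cervical dislocation at 1 h. Tissues were rinsed in PBS, snap-frozen, pulverized in liquid nitrogen and homogenized, then spun at 10 000g for 10 min. Supernatants were extracted with acetonitrile:methanol (9:1) and quantified by LC–MS/MS against spiked standards. n = 3.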

Series [14] is described as follows: Drug distribution in C57BL/6 mouse kidney at 10 mg/kg, po administered via gavage measured after 1 hr by LC/MS-MS analysis. Format: ADME, organism-based. Conditions: read-out: Drug uptake. Put shortly:
as §3

A short description of series [15]: Solubility of compound in PBS at pH 7.4. The series is classed as physicochemical. As to conditions: buffer.
Series [16] has as its target Voltage-gated inwardly rectifying potassium channel KCNH2 (Homo sapiens, UniProt Q12809). The experiment in a line: Inhibition of human ERG by Qpatch method. For orientation: In patch-clamp work, channel activity is measured electrically.
Series [17] can be described thus: Toxicity in C57BL/6 mouse model of streptozotocin-induced nonalcoholic steatohepatitis assessed as effect on food consumption per cage at 25 mg/kg/day, po formulated into HFD administered for 21 days measured during compound dosing (reference value: 318 +/- 13 g). Format: organism-based. Conditions: in vivo, 504 h.
The subject of series [18] is Mus musculus. Description: Anti-hepatosteatosis activity in C57BL/6 mouse model of streptozotocin-induced nonalcoholic steatohepatitis assessed as fibrosis score at 25 mg/kg/day, po administered for 21 days formulated into HFD measured post-last dose by Picro-Sirius red staining based histopathological analysis (reference value: 0.91 +/- 0.09 %). Format: functional.

In series [19] the test system is Mus musculus. Description: Anti-hepatosteatosis activity in C57BL/6 mouse model of streptozotocin-induced nonalcoholic steatohepatitis assessed as reduction in steatosis score at 25 mg/kg/day, po administered for 21 days formulated into HFD measured post-last dose by […] based histopathological analysis. Format: functional, organism-based. The method, boiled down:
(§4)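 Liver tissue came from STAM male mice fed drug-containing high-fat diet at 25 mg kg−1 d−1 for 21 days from 6 weeks of age. Pieces of the left lateral lobe were Bouin-fixed and paraffin-embedded, then H&E-stained. A pathologist scored steatosis, inflammation and ballooning using the Kleiner NAFLD activity score criteria. n = 8 per group; Kruskal–Wallis test.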

The subject of series [20] is Mus musculus. The experiment in a line: Anti-hepatosteatosis activity in C57BL/6 mouse model of streptozotocin-induced nonalcoholic steatohepatitis assessed as reduction in inflammation score at 25 mg/kg/day, po administered for 21 days formulated into HFD measured post-last dose by […] based histopathological analysis. The series is classed as functional, organism-based. Put shortly:
as §4

For series [21], the system named is Mus musculus. The experiment in a line: Anti-hepatosteatosis activity in C57BL/6 mouse model of streptozotocin-induced nonalcoholic steatohepatitis assessed as reduction in ballooning score at 25 mg/kg/day, po administered for 21 days formulated into HFD measured post-last dose by […] based histopathological analysis. The series is classed as functional, organism-based. The method, boiled down: as §4

A short description of series [22]: Toxicity in C57BL/6 mouse model of streptozotocin-induced nonalcoholic steatohepatitis assessed as effect on body weight at 25 mg/kg/day, po formulated into HFD administered for 21 days measured during compound dosing. Conditions: in vivo, 504 h. The series is classed as organism-based. Put shortly:
(§5)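 STAM male mice received the compound premixed in high-fat diet for 21 days from 6 weeks of age, at 25 mg kg−1 d−1. Body weight was recorded, and livers were weighed after sacrifice at 9 weeks of age. n = 8 per group; Kruskal–Wallis test.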

Series [23] is described as follows: Toxicity in C57BL/6 mouse model of streptozotocin-induced nonalcoholic steatohepatitis assessed as effect on liver weight at 25 mg/kg/day, po formulated into HFD administered for 21 days measured during compound dosing. Format: organism-based. Conditions: in vivo, 504 h. Put shortly: as §5
The test system of series [24] is Mus musculus. The experiment in a line: Anti-hepatosteatosis activity in C57BL/6 mouse model of streptozotocin-induced nonalcoholic steatohepatitis assessed as reduction in liver triglyceride level at 25 mg/kg/day, po administered for 21 days formulated into HFD measured post-last dose by triglyceride E test based assay. The series is classed as functional, organism-based. Put shortly: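 STAM male mice received 25 mg kg−1 d−1 in high-fat diet for 21 days and were killed at 9 weeks of age. The right liver lobe was snap-frozen. Total lipids were extracted by Folch's method, with homogenization in chloroform–methanol (2:1, v/v) and overnight incubation at room temperature. n = 8 per group; one-way ANOVA.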

Series [25] can be described thus: Toxicity in C57BL/6 mouse model of streptozotocin-induced nonalcoholic steatohepatitis assessed as effect on plasma triglyceride level at 25 mg/kg/day, po formulated into HFD administered for 21 days measured post last dose by GPO reagent based colorimetric method. Format: organism-based. As to conditions: in vivo, 504 h. Put shortly: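 Plasma triglyceride was measured in day-21 nonfasting plasma from STAM male mice given 25 mg kg−1 d−1 in high-fat diet. Samples were incubated with GPO reagent at 37 °C for 5–20 min until absorbance at 500 nm stabilized. Values were interpolated from a glycerol standard curve. n = 8; Kruskal–Wallis test.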

Series [26] can be described thus: Toxicity in C57BL/6 mouse model of streptozotocin-induced nonalcoholic steatohepatitis assessed as effect on plasma cholesterol level at 25 mg/kg/day, po formulated into HFD administered for 21 days measured post last dose by […] reagent based colorimetric method. Format: organism-based. Conditions: in vivo, 504 h. The method, boiled down:
as §1

A short description of series [27]: Toxicity in C57BL/6 mouse model of streptozotocin-induced nonalcoholic steatohepatitis assessed as effect on plasma glucose level at 25 mg/kg/day, po formulated into HFD administered for 21 days measured post last dose by […]. Format: organism-based. As to conditions: in vivo, 504 h. Put shortly: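 Nonfasting whole-blood glucose was read with a glucose meter at sacrifice (day 21) in STAM male mice dosed at 25 mg kg−1 d−1 via high-fat diet. Readings above 900 mg/dL were recorded as 900 mg/dL. n = 8; one-way ANOVA.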

Series [28] relates to Mus musculus. Description: Anti-hepatosteatosis activity in C57BL/6 mouse model of streptozotocin-induced nonalcoholic steatohepatitis assessed as reduction in ALT level at 25 mg/kg/day, po administered for 21 days formulated into HFD measured post-last dose. The series is classed as functional, organism-based. Put shortly:
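STAM male mice were dosed with compound premixed into high-fat diet (57 kcal % fat) from 6 weeks of age for 21 days, at 25 mg kg−1 d−1. They were sacrificed at 9 weeks of age by cardiac puncture under isoflurane. Nonfasting heparinized blood was spun at 1000g for 15 min at 4 °C, and plasma ALT was read on a dry-chemistry analyzer. n = 8 male mice per group; mean ± SEM.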

Series [29] in a line: Toxicity in C57BL/6 mouse model of streptozotocin-induced nonalcoholic steatohepatitis assessed as change in plasma AST level at 25 mg/kg/day, po formulated into HFD administered for 21 days measured post last dose. Format: organism-based. As to conditions: in vivo, 504 h. Put shortly: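 Plasma was taken at day 21 from STAM mice fed drug in high-fat diet at 25 mg kg−1 d−1. AST activity was read with Infinity AST reagent at 37 °C, measuring absorbance at 340 nm every minute for 20 min. U/L was calculated from ΔA/min times a factor based on the NADH molar absorption coefficient, sample volume and path length. n = 8; one-way ANOVA.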

Chain of Voltage-gated inwardly rectifying potassium channel KCNH2 (Q12809 whole entry): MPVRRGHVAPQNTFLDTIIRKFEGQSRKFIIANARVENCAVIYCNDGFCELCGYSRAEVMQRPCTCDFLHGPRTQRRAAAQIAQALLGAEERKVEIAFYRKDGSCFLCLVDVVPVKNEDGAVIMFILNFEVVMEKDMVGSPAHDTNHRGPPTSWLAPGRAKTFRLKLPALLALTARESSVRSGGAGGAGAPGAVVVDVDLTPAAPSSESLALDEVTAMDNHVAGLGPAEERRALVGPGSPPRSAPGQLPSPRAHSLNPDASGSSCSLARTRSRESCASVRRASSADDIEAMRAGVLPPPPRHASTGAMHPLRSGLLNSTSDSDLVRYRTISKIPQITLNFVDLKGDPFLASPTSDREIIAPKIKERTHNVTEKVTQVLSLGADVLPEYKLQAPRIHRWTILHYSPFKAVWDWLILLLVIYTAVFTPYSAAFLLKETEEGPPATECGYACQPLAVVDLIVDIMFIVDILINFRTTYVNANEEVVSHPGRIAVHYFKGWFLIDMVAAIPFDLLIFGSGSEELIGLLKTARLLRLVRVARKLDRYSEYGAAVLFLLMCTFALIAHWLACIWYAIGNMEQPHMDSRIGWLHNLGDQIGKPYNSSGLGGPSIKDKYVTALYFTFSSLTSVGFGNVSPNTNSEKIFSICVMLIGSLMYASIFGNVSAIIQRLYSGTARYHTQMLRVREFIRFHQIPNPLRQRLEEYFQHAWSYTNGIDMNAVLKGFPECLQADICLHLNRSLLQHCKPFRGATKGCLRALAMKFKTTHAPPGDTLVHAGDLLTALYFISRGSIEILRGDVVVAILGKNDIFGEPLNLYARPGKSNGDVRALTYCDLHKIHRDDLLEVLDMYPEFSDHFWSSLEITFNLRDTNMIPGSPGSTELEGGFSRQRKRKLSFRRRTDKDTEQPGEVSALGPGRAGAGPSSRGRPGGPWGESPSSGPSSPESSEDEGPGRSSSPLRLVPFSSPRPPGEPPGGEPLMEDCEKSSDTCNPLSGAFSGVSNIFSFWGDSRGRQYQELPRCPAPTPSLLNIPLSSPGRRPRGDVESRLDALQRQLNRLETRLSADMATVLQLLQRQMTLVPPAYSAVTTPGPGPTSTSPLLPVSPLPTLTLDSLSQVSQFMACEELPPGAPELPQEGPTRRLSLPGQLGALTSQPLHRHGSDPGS

Turning to `CCCc1nc2c(C)cc(-c3nc4ccccc4n3C)cc2n1Cc1ccc(-c2ccccc2C(=O)O)cc1`, the Activity in series [1] is given as 9%; in [2], 0.6%; in series [3], “Toxic”; in series [4], “Toxic”; in series [6], “Toxic”; in series [8], “Non-Toxic”. Further, the outcome in series [5] and in series [7] was Active.
As to `Oc1nc2nonc2nc1Nc1ccc(OC(F)(F)F)cc1`, in series [9], the EC50 (commonly the concentration that produces a half-maximal response) is 4.3 µM. Besides, the Activity result in [10] is reported as “Non-Toxic”; in series [17] it was 331 g; in [18], 0.62%; in series [22] it was “Non-Toxic”; in series [23], “Non-Toxic”; in series [25], “Non-Toxic”. The Activity result in [26], in [27] and in series [29] was “Non-Toxic” throughout. Moreover, the Cmax (in general, the highest concentration seen after dosing) in series [11] worked out at 80.9 µM. Moreover, the half-life (as a rule, the time in which the quantity being followed falls by half) in series [12] was 5.7 h. Moreover, the concentration at 1 h worked out at 15800 ng/g in series [13] and 9200 ng/g in series [14]. Besides, the solubility (in general, the concentration that dissolves in the medium under given conditions) in [15] was over 500 µM. The “inhibition (INH)” value in series [16] was “Not Active”. The outcome in series [19], in series [20], in [21], in [24] and in series [28] was Active.
